GPR7 antagonist: GPR7 receptor antagonists, primary screen, cell-based, fluorescence, single concentration. AID 1861, 2009. GPR7-expressing cells, fluorescence antagonist assay. inhibition, % at 4.4 µM. Neuropeptides B/W receptor type 1 (Homo sapiens), P48145. 290,000 compounds, 1.1% hits; in the data active = inhibition above about 16%, passing the limit was not always enough;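 note: cells stimulated with the agonist NPW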
LANA-H2A inh: blockers of LANA interaction with H2A/H2B – biochemical, FP readout, HTS, primary screen; inhibition, % (test concentration not listed); AID 2629, 2010; cell-free LANA-H2A/H2B peptide, fluorescence polarization; 320,000 compounds, 0.6% hits; in the data active = inhibition mostly above about 10%, no sharp cut-off; inactive = mostly below about 6.7%
TRPN1 ag: zebrafish TRPN1 channel agonists, primary screen, cell-based, HEK293, calcium fluorescence | HEK293 zebrafish TRPN1-YFP, Fluo-8 calcium fluorescence; 100% = response to 87 µM carbachol | transient receptor potential cation channel N1 (TRPN1/NompC), Danio rerio | 220,000 compounds, 0.18% hits | activation, % at 3 µM;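 active = activation above its plate's cutoff, the mean activation of test wells on that plate plus 3 SD, cut at about 19% in these data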
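Assay system: Zebrafish TRPN1-YFP in HEK293 cells | Incubation: Dye loading 1 h at 37 °C, then 30 min room temperature | Measured by: Kinetic Fluo-8 fluorescence, ex 470-495, em 515-575 nm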
TAAR1 ag: human TAAR1 agonists, primary screen, Fluo-8 calcium fluorescence, CHO RD-HGA16 cells | Trace amine-associated receptor 1 (Homo sapiens), Q96RJ0 | vehicle wells 0%, saturating PEA agonist 100% | activation, % at 3 µM | 360,000 compounds, 0.99% hits | AID 624467, 2012;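 active = activation above the mean activation of all test compounds in the run plus 3 SD, cut at about 38% in these data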
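System: CHO RD-HGA16 cells carrying human TAAR1 plus Gα16; Incubation: 17-24 h seeding, 75 min 37 °C dye, 30 min RT; Measured by: Fluo-8 fluorescence, 5 s baseline then 140 s kinetic read; Control set: DMSO and PEA EC100; Replication: single well for each compound.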
TAAR1 antag: human TAAR1 antagonists, primary screen, Fluo-8 calcium fluorescence, CHO RD-HGA16 cells; Trace amine-associated receptor 1 (Homo sapiens), Q96RJ0; inhibition, % at 3 µM; antagonist; 360,000 compounds, 1.5% hits;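 active = inhibition above a per-plate cutoff, the mean inhibition of test compounds on that plate plus 3 SD, cut at about 49% in these data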
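Test system – hTAAR1-expressing CHO RD-HGA16 cells, Gα16-coupled · Also added – β-PEA at EC80 concentration, post-compound challenge · Compound – 3 µM, single point · Incubation – dye loading 75 min at 37 °C, then 30 min room temperature · Measured by – Fluo-8 intracellular calcium dye fluorescence, real-time kinetic reads · Benchmarks – vehicle and agonist controls · Replicates – singlicate, one well per test compound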
TRPML3 ag: human TRPML3 channel agonists, primary screen, cell-based, HEK293 TRPML3-YFP, Fluo-8 calcium fluorescence, 3 µM | Mucolipin-3 (Homo sapiens), Q8TDD5 | 100% = the carbachol control signal | activation, % at 3 µM | 220,000 compounds, 0.29% hits | AID 1448, 2008;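 active = activation above its plate's cutoff, the mean activation of the plate's test wells plus 3 SD, cut at about 12% in these data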
Target sequence (Q8TDD5 whole entry, looked up): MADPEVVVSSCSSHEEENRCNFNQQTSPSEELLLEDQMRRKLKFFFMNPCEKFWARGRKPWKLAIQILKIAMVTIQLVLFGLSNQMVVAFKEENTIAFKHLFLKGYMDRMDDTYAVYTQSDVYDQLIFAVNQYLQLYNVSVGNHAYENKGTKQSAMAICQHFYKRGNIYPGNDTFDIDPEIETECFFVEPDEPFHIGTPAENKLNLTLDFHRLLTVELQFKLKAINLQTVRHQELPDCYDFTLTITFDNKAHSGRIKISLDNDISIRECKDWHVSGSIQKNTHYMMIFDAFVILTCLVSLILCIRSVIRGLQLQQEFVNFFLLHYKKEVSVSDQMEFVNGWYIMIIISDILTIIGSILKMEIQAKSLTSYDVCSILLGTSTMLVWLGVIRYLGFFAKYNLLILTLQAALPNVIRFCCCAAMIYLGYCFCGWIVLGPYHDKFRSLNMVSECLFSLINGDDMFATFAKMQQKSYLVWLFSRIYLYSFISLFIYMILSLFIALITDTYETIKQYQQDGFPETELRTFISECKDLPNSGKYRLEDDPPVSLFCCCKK
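Material: TRPML3-YFP stable HEK293 cells | Dosing: One concentration, 3 µM nominal, 0.3% DMSO | Timing: 125 s total fluorescence read per well | Technique: Fluo-8 calcium dye fluorescence, ex 470-495, em 515-575 nm | Measure: Percent activation from peak-to-basal fluorescence ratio, scaled between DMSO and carbachol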
Hits are given with their value; 0 = inactive; - = no result given; + = active, no number; ! = repeats disagree. A selection: hits, their analogues and other compounds. The true share with any hit is near 3.4%.

SMILES	GPR7 antagonist	LANA-H2A inh	TRPN1 ag	TAAR1 ag	TAAR1 antag	TRPML3 ag
CC(C)(C)c1ccc(C(=O)N2CCC(=O)N(C(COCc3ccccc3)Cc3ccccc3)CC2)cc1 (stereo not given)	0	0	0	0	73.9	0
COc1ccccc1NC(=O)Nc1ccnn1C1CCN(C(=O)C2CCOC2)CC1 (stereo not given)	-	-	-	0	0	-
Cc1ccc(S(=O)(=O)N2CCCCC2)cc1NCC(=O)Nc1ccc(Br)cc1F	-	-	-	0	57	-
CCOC(=O)c1c(NC(=O)CSc2nnc(-c3ccccc3)n2CC)sc(C(C)=O)c1C	0	22.8	0	0	0	0
COCC(=O)N1CCC(Oc2ccc(C(=O)N(C)CCCC3CCCC3)cc2)CC1	0	16	-	0	0	-
COc1ccc(-c2cc(C(=O)N3CCCC(C(F)(F)F)C3)c3ccccc3n2)cc1OC (stereo not given)	-	-	-	0	50.4	-
CC(Sc1ccsc1[N+](=O)[O-])C(=O)NCc1ccccc1 (stereo not given)	0	22	0	0	0	0
CCOc1cc(NCc2ccccc2)c2ncn(C(C)C)c2c1	-	0	-	44.4	0	-
COC(=O)C1=C(C)N(CC(C)C)C(=S)NC1c1ccc(Cl)cc1 (stereo not given)	-	-	-	0	0	-
COc1ccc(-c2cc3ccccc3n2CC(O)CNC(CO)(CO)CO)cc1 (stereo not given)	15	0	0	0	0	0
N#Cc1c(NC(=O)c2cnccn2)sc2c1CCCC2	0	19	0	0	0	0
CN(Cc1ccccc1)c1nc2c(c(=O)[nH]c(=O)n2C)n1Cc1ccccc1	0	0	0	0	0	0
COc1ccc(CC(N)c2csc(Nc3ccc(C(C)=O)cc3)n2)cc1 (stereo not given)	-	-	-	0	0	-
CC(NC(=O)Nc1ccc(Cl)c(Cl)c1)C(c1ccccc1)N1CCOCC1 (stereo not given)	0	0	0	57	0	0
COc1cccc(C2c3[nH]c4ccccc4c3C[C@H]3C(=O)N(c4ccccc4C(=O)N4CCCC4C(=O)O)C(=O)N23)c1 (stereo not given in full)	0	0	-	0	0	-
O=c1c2cc(Cl)cc(Cl)c2nc2n1CCC2	0	0	0	0	0	0
Cc1cc(Cl)ccc1NC(=O)CSc1n[nH]c(N)n1	-	0	-	0	0	-
Cc1nc(N2CCN(Cc3ccc(Cl)cc3)CC2)c2oc3ccccc3c2n1	0	0	0	0	0	0
O=C(Nc1ccc(F)cc1)c1ccc(CSc2ccccc2)o1	0	0	0	0	0	0
CCNC(=O)N1C[C@H]2CON(C)[C@H]2C[C@H]1c1ccc(N2CCCCC2)cc1	-	-	-	0	0	-
COC(=O)[C@]12C[C@H](CC(=O)NCc3ccc(C)o3)C(=O)N(Cc3ccccc3)C1=C[C@H](C(C)(C)C)O[C@@H]2C	-	-	-	0	0	-
CCN(CC)S(=O)(=O)c1ccc(NC(=O)c2ccc(CN3CCOCC3)cc2)cc1	0	0	0	0	0	0
CCn1c(CNC(=O)c2cccnc2)cc2ccccc21	0	0	-	0	0	-
COc1cc(CNc2ccc(C)c(C)c2)cc(OC)c1OC	0	5.5	0	-	-	0
O=c1cc(CN2CCCCCC2)nc2sccn12	0	+	0	0	0	0
SMILES	GPR7 antagonist	LANA-H2A inh	TRPN1 ag	TAAR1 ag	TAAR1 antag	TRPML3 ag
COc1cccc(CNC(=O)[C@H]2CCCN2C(=O)[C@H]2CCCN2C(=O)c2c(F)cccc2F)c1	-	-	-	0	0	-
Cc1ccc2nc(CSc3nnc4ccccn34)cc(=O)n2c1	17	0	0	0	0	0
Cc1ccc(C(=O)COC(=O)CSc2cccc3cccnc23)c(C)c1	0	16.7	0	0	0	0
O=S(=O)(Nc1ccc2c(c1)OCCO2)c1ccc(F)cc1	0	0	0	40	0	0
N#Cc1nc(-c2ccccc2F)oc1NCCc1ccccc1	0	0	0	0	0	0
COc1ccccc1NS(=O)(=O)c1cccc(NC(=O)NCCCl)c1	0	0	0	0	0	0
COc1ccc(S(=O)(=O)N2CCOCC2)cc1OC	0	0	0	0	0	0
COc1ccc(C(=O)CSc2nnc(CN3CCCCC3)n2-c2ccc(F)cc2)cc1	0	0	0	47	0	0
O=C(COC(=O)c1n[nH]c(=O)c2ccccc12)NC1CCCCC1	-	0	-	0	0	-
c1ccc(-c2nnc(N3CCN(c4ccccn4)CC3)c3ccccc23)cc1	0	0	0	0	50	0
COc1ccccc1NS(=O)(=O)c1cccc(NC(=O)c2cncc(Br)c2)c1	-	0	-	0	51	-
Cc1cc(N/N=C/c2ccccc2F)nc(NCc2ccccc2)n1	0	0	0	0	0	0
Cc1nc(Cc2nnc(SCC(=O)Nc3c(C)cccc3C)o2)cs1	-	0	-	0	0	-
O=c1c2cc(NC(=S)NCCN3CCCCCC3)ccc2nc2n1CCCCC2	0	0	0	0	0	0
NS(=O)(=O)c1ccc(CCNC(=O)COC(=O)/C=C/c2ccccc2Cl)cc1	0	0	0	41.5	0	0
O=C(CSc1nnc(-c2ccccc2)c2ccccc12)NCCN1C(=O)CSC1=O	-	-	-	0	0	-
COc1ccc(Cc2nnc(NC(=O)c3cccc([N+](=O)[O-])c3C)s2)cc1	0	0	0	61	0	0
CCOC(=O)C1=CCN(S(=O)(=O)c2cccc(Cl)c2)C1c1cccc(Br)c1 (stereo not given)	-	-	-	0	0	-
Cc1ccc(C)c(CC(=O)N2CCCCC2c2cc(C(=O)Nc3cccc(C#N)c3)no2)c1 (stereo not given)	-	-	-	48.2	0	-
COc1cccc(CNC(=O)c2ccc(CS(=O)(=O)Cc3ccccc3C)o2)c1	0	0	-	0	0	-
CN(C)CCN(C(=O)c1cc(Cl)sc1Cl)c1nc2ccc(F)cc2s1	0	0	0	0	0	0
Cc1cc(C(=O)COC(=O)c2ccc(CO)cc2)c(C)n1CC1COc2ccccc2O1 (stereo not given)	0	0	0	0	49.5	0
Cc1ccc(OCc2cc(C(=O)NCc3cc(F)ccc3C)no2)cn1	0	-	-	0	0	-
Cc1ccc(CN2CCC(C)(Oc3ccc(Cl)cc3)C2)cc1 (stereo not given)	-	-	-	0	0	-
CCn1c(=N)n(CC(=O)c2ccc(Br)s2)c2ccccc21	20	0	0	0	0	0
CCc1ccc(NC(=O)C(C)OC(=O)/C=C/c2ccc(O)c(OC)c2)cc1 (stereo not given)	-	0	-	111	82	-
CC[C@]12c3[nH]c4ccccc4c3CCN1C(=O)C(CC(=O)NC/C=C(\C)CCC=C(C)C)C[C@@H]2C(=O)N1CCN(C(=O)c2ccco2)CC1 (stereo not given in full)	-	+	-	0	0	-
CCCCCCCc1c(O)nc(SCC(=O)O)[nH]c1=O	0	48	0	0	0	0
